ChEMBL document CHEMBL1124702, “Synthesis and pharmacological evaluation of a series of dibenzo[a,d]cycloalkenimines as N-methyl-D-aspartate antagonists” (J Med Chem, 1990)

Legend:
Glutamate NMDA receptor = assay: Inhibition of N-methyl-D-aspartate glutamate receptor (NMDA receptor) from homogenized rat brain membrane, using [3H]-MK-801 as a radioligand
Method in brief: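 Male Sprague-Dawley rat (200-300 g) cortical membranes, washed and preincubated 20 min at 23 °C in 5 mM Tris-HCl pH 7.4. Duplicate aliquots (ca. 0.75 mg protein) incubated 60 min at 23 °C with displacer plus [3H]-(+)-10 added as 100 µL of 50 nM stock. Filter-bound radioactivity counted by liquid scintillation; Ki reported.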

[1] = biological target: Glutamate NMDA receptor (Rattus norvegicus) (UniProt P35439+Q00959+Q00960+Q00961+Q62645+Q8VHN2+Q9R1M7); assay: Antagonistic activity against N-methyl-D-aspartate glutamate receptor from rat cortical slice; format: functional
Method in brief: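 Greased-gap recording of NMDA-induced population depolarizations in rat cortical slices. An NMDA concentration-response curve was run, then repeated with antagonist present. Apparent Kb = antagonist concentration/(CR-1), with CR taken at the midpoint of the control curve. If the curve flattened, a lower antagonist concentration was tried. Failing that, the threshold concentration giving significant antagonism was used.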

Mus musculus = assay: Inhibition of N-Methyl-D,L-aspartate induced convulsions in mice following 500 mg/kg i.p.; format: functional; details: ip, route intraperitoneal

SMILES	Ki (Glutamate NMDA receptor) [µM]	Kb [1] [µM]	ED50 (Mus musculus) [mg/kg]
CC12NC(Cc3ccc(Cl)cc31)c1ccccc12 (stereo in doubt; 64)	0.011		
CC12NC(Cc3ccccc31)c1ccc(Cl)cc12 (stereo in doubt; 63)		1.66	
O=C(O)CC12NC(Cl)(Cc3ccccc31)c1ccccc12 (stereo unspecified)	> 4500		
CC12NC(Cc3ccccc31)c1cc(O)ccc12 (single isomer, unassigned; (-))	0.761		
COc1ccc2c(c1)CC1NC2(C)c2ccccc21 (stereo unspecified)	0.61		
CC12NC(Cc3ccccc31)c1cc(O)ccc12 (stereo in doubt; (+)-106)		0.14	
CC12NC(Cc3ccc(I)cc31)c1ccccc12 (stereo unspecified)	0.011	0.51	
FCCC12NC(Cc3ccccc31)c1ccccc12 (stereo unspecified)	0.174	0.23	
OCCC12NC(Cl)(Cc3ccccc31)c1ccccc12 (stereo unspecified)	0.28		
CC12NC(Cc3ccccc31)c1ccc(Cl)cc12 (single isomer, unassigned; (+)) [listing 1 of 2 here]	0.006		
CC12NC(Cc3ccccc31)c1ccc(Cl)cc12 (stereo in doubt; (-)-63) [listing 1 of 2 here]	0.3		
CC12NC(Cc3ccccc31)c1ccc(Cl)cc12 (single isomer, unassigned; (+)) [listing 2 of 2 here]		0.08	
CCOC(=O)CC12NC(Cc3ccccc31)c1ccccc12 (stereo unspecified)	0.55		
c1ccc2c(c1)CC1NC2c2ccccc21 (stereo unspecified)	22.6		
COc1ccc2c(c1)C1Cc3ccccc3C2(C)N1 (stereo unspecified)	0.033	0.13	
CC12NC(c3ccccc31)[C@@H](O)c1ccccc12 (single isomer, unassigned; (-))	0.302		
ClCCC12NC(Cl)(Cc3ccccc31)c1ccccc12 (stereo unspecified)	53		
CCCCc1ccc2c(c1)C1(C)NC(C2)c2ccccc21 (stereo unspecified)	1.25		
Cc1ccc2c(c1)C1(C)NC(C2)c2ccccc21 (stereo unspecified)	0.034	0.38	0.53
CC12NC(Cc3ccc(Br)cc31)c1ccccc12 (stereo in doubt; 88)		0.9	
CN1C2Cc3ccccc3C1c1ccccc1C2	57		
O=C(O)C(O)[C@]12NC(Cc3ccccc31)c1ccccc12 (stereo partly specified)	> 1000		
CC12NC(F)(Cc3ccccc31)c1ccccc12 (stereo unspecified)	0.93		
CN1C2(C)Cc3ccccc3C1(C)c1ccccc1C2	8.7		

SMILES	Ki (Glutamate NMDA receptor) [µM]	Kb [1] [µM]	ED50 (Mus musculus) [mg/kg]
OCC(O)[C@]12NC(Cc3ccccc31)c1ccccc12 (stereo partly specified)	0.32		
c1ccc2c(c1)CC1NC2(C2SCCCS2)c2ccccc21 (stereo unspecified)	> 10		
c1ccc(SCC23NC(Cc4ccccc42)c2ccccc23)cc1 (stereo unspecified)	73		
CCC12NC(Cc3ccccc31)c1ccccc12 (stereo unspecified)	0.045	0.59	
CN1C2CCc3ccccc3C1c1ccccc12 (stereo unspecified)	2.6		
CC12NC(Cc3ccccc31)c1ccc(Cl)cc12 (stereo in doubt; (-)-63) [listing 2 of 2 here]		0.56	
CCC12c3ccccc3CC(Cc3ccccc31)N2C	2.04		
CN1C2CCc3ccccc3C1(O)c1ccccc12 (stereo unspecified)	> 100		
CC12NC(Cc3ccccc31)c1cc(O)ccc12 (stereo in doubt; 106)		0.24	
c1ccc2c(c1)CC1Cc3ccccc3C2N1	5.1		
CC12NC(Cc3ccc(N)cc31)c1ccccc12 (stereo unspecified)	0.027		
CCCC12NC(Cc3ccccc31)c1ccccc12 (stereo unspecified)	8.6		
CN1C2Cc3ccccc3C1(C)c1ccccc1C2	1.2		
COc1ccc2c(c1)C1(C)NC2Cc2ccccc21 (stereo in doubt; (-)-83)	0.102		
CCN1C2Cc3ccccc3C1c1ccccc12 (stereo unspecified)	24		
CCOC(=O)CC12c3ccccc3CC(O)(c3ccccc31)N2O (stereo unspecified)	> 4500		
OCCN1C2Cc3ccccc3C1c1ccccc12 (stereo unspecified)	71		
OCCC12NC(O)(Cc3ccccc31)c1ccccc12 (stereo unspecified)	0.074	2.1	
CN1C2(C)Cc3ccccc3C1(C)c1ccccc12 (stereo unspecified)	0.71		
CC12NC(Cc3ccc(F)cc31)c1ccc(F)cc12 (stereo unspecified)	0.031	0.32	
O=C(O)CC12NC(O)(Cc3ccccc31)c1ccccc12 (stereo unspecified)	280		
CC12NC(c3ccccc31)[C@H](O)c1ccccc12 (stereo partly specified)	2.7		
COc1ccc2c(c1)C1(C)NC2Cc2ccccc21 (stereo in doubt; 83)	0.036		0.77
